ChEMBL document CHEMBL3102802, “Synthesis, modelling and biological characterization of 3-substituted-1H-indoles as ligands of GluN2B-containing N-methyl-d-aspartate receptors” (Bioorg Med Chem, 2014)

Experiments:
[1] = molecular target: Glutamate receptor ionotropic, NMDA 2B (Rattus norvegicus) (UniProt Q00960); assay: Displacement of [3H]Ifenprodil from NMDA receptor GluN2B subunit in Wistar rat cerebral cortex at 0.1 uM; type: tissue-based
[2] = Antioxidant activity of the compound assessed as inhibition of ABTS radicals after 20 mins by spectrophotometric analysis; type: functional
Method in brief: (§1)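 ABTS radical cation generated from ABTS and potassium persulfate in 0.1 M phosphate buffer pH 7.0, left 16 h in the dark at room temperature. Blank absorbance at 734 nm adjusted to about 1.0. Samples from 2 mM stocks in MeOH/phosphate buffer 1:1. A734 read at room temperature after exactly 20 min. %inhibition = (Ablank − Asample)/Ablank, mean of triplicates.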

[3] = Antioxidant activity of the compound assessed as inhibition of ABTS radicals at 9 uM after 20 mins by spectrophotometric analysis; type: functional; method in brief: as §1
[4] = Antioxidant activity of the compound assessed as inhibition of ABTS radicals at 17 uM after 20 mins by spectrophotometric analysis; type: functional; method in brief: as §1
[5] = Antioxidant activity of the compound assessed as inhibition of ABTS radicals at 33 uM after 20 mins by spectrophotometric analysis; type: functional
[6] = molecular target: Glutamate receptor ionotropic, NMDA 2B (Rattus norvegicus, UniProt Q00960); assay: Displacement of [3H]Ifenprodil from NMDA receptor GluN2B subunit in Wistar rat cerebral cortex; type: tissue-based
Glutamate receptor ionotropic, NMDA 2B (Rattus norvegicus, UniProt Q00960), sequence (Q00960 whole entry): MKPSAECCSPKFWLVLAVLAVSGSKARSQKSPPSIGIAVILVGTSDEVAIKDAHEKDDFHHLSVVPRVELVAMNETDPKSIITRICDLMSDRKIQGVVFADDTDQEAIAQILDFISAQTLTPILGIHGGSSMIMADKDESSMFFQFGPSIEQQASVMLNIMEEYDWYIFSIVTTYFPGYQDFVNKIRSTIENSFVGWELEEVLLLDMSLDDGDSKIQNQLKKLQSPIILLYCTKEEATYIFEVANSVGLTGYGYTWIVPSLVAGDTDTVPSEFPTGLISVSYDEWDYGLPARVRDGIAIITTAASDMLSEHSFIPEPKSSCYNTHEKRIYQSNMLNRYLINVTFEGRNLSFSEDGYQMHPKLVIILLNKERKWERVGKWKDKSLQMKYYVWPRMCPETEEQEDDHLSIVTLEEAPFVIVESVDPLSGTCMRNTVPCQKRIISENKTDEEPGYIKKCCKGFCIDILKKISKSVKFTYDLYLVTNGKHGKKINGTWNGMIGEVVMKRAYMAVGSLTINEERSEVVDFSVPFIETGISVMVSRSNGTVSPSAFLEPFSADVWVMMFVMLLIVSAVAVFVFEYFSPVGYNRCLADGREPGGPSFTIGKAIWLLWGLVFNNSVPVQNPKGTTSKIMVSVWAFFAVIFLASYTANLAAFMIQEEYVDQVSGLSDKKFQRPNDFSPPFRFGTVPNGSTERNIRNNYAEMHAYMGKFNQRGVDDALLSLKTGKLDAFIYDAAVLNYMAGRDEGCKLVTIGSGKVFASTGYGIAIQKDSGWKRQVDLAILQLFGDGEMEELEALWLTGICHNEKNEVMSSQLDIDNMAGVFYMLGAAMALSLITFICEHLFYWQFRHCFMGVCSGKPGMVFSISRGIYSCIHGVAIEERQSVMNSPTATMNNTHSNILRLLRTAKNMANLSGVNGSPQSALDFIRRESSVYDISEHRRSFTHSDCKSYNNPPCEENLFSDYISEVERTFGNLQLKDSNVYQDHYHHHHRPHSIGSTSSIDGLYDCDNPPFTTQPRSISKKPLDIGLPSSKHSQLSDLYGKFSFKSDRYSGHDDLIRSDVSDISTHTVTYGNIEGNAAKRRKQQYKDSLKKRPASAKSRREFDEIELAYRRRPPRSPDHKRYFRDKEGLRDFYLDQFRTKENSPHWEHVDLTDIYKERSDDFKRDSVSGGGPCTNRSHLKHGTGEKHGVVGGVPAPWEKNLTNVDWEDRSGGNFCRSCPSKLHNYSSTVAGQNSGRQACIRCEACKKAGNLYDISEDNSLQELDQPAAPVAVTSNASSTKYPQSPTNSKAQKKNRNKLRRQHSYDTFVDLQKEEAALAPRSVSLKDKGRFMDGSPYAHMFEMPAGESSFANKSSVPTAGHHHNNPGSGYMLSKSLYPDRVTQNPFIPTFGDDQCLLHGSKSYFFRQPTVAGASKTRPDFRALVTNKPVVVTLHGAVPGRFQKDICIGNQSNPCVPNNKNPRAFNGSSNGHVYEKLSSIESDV

[7] = molecular target: Glutamate receptor ionotropic, NMDA 2B (Rattus norvegicus) (UniProt Q00960); assay: Displacement of [3H]Ifenprodil from NMDA receptor GluN2B subunit in Wistar rat cerebral cortex at 10 uM; type: tissue-based
[8] = system: Mus musculus; assay: Anticonvulsant activity in ip dosed sound-induced DBA/2 mouse seizure model assessed as tonus phase latency; type: functional; conditions: DBA/2, ip
Method in brief: (§2)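 DBA/2 mice (8–12 g, 22–25 days old, either sex), groups of 10. Compound given ip at 0.1 mL/10 g in 50% DMSO/50% saline; vehicle controls. Auditory stimulus (12–16 kHz, 109 dB) applied 30 min later for 60 s or until tonic extension, after 60 s habituation. Latency to and incidence of seizure phases scored; Fisher's exact test. ED50 by Litchfield–Wilcoxon.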

[9] = system: Mus musculus; assay: Anticonvulsant activity in ip dosed sound-induced DBA/2 mouse seizure model assessed as clonus phase latency; type: functional; conditions: DBA/2, ip; method in brief: as §2
[10] = molecular target: Glutamate receptor ionotropic, NMDA 2B (Mus musculus) (UniProt Q01097); assay: Antagonist activity at NMDA receptor GluN2B subunit in FVB mouse CA1 pyramidal neurons assessed as reversible reduction of excitatory post synaptic current amplitude at 50 nM at holding potential of -60 mV measured for 5 mins by patch clamp technique in presence of Mg2+free ACSF relative to control; type: cell-based; design: scale not given: the % may be the effect or the level left; conditions: Pyramidal neuron
Method in brief: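 Whole-cell recordings of NMDA receptor-mediated EPSCs in mouse hippocampal slices, with glycine (10 µM) and bicuculline (5 µM) in the bath. Compound applied for 5 min, then washed out. EPSC amplitude taken as peak minus baseline and measured over 5 min in control and in drug for each neuron. Expressed as % of control, n = 4; unpaired Student's t test.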

[11] = molecular target: Glutamate receptor ionotropic, NMDA 2B (Homo sapiens, UniProt Q05586+Q13224); assay: Inhibition of NMDA receptor GluN2B subunit (unknown origin)
Glutamate receptor ionotropic, NMDA 2B (Homo sapiens, UniProt Q05586+Q13224), sequence (Q13224 whole entry, one chain of several): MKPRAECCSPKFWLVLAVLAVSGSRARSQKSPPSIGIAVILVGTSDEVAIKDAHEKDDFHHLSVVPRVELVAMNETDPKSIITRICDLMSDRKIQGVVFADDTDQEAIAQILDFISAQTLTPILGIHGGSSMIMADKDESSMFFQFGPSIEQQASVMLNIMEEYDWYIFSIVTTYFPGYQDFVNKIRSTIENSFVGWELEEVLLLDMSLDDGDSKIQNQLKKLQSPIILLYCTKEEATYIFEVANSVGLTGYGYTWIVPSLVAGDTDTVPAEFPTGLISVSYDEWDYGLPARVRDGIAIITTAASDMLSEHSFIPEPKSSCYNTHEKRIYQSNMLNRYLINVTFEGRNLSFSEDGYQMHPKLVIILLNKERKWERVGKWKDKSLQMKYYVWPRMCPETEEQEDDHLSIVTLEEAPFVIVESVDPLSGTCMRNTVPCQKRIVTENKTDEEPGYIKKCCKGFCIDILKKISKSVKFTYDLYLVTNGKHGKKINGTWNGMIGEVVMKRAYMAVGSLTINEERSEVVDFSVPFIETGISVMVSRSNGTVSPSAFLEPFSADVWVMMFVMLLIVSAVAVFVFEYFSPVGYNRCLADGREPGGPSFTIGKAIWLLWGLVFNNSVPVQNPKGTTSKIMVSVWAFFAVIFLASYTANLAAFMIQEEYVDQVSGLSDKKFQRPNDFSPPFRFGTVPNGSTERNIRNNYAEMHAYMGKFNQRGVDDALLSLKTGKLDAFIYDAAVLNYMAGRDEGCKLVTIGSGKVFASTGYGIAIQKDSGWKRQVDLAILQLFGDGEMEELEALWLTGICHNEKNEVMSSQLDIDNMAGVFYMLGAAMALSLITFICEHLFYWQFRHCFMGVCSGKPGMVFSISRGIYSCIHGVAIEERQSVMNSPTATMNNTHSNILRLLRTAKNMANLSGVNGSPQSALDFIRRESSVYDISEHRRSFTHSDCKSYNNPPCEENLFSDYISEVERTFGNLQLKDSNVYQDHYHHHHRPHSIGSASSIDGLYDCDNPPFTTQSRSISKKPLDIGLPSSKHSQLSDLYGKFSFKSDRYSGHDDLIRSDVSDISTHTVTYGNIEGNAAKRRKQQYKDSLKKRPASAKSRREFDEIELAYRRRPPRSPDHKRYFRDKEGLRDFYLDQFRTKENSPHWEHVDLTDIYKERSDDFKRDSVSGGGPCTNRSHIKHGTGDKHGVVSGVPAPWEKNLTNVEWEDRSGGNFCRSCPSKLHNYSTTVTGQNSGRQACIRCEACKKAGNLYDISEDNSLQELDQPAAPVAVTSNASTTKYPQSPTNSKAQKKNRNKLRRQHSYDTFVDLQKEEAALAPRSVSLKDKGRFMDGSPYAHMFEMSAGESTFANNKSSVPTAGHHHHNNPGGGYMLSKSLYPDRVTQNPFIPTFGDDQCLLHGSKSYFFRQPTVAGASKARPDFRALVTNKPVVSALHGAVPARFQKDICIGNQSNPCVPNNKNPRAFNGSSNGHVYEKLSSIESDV

Glutamate receptor ionotropic, NMDA 2B (Rattus norvegicus), sequence (Q00960 27-1482 limits assumed): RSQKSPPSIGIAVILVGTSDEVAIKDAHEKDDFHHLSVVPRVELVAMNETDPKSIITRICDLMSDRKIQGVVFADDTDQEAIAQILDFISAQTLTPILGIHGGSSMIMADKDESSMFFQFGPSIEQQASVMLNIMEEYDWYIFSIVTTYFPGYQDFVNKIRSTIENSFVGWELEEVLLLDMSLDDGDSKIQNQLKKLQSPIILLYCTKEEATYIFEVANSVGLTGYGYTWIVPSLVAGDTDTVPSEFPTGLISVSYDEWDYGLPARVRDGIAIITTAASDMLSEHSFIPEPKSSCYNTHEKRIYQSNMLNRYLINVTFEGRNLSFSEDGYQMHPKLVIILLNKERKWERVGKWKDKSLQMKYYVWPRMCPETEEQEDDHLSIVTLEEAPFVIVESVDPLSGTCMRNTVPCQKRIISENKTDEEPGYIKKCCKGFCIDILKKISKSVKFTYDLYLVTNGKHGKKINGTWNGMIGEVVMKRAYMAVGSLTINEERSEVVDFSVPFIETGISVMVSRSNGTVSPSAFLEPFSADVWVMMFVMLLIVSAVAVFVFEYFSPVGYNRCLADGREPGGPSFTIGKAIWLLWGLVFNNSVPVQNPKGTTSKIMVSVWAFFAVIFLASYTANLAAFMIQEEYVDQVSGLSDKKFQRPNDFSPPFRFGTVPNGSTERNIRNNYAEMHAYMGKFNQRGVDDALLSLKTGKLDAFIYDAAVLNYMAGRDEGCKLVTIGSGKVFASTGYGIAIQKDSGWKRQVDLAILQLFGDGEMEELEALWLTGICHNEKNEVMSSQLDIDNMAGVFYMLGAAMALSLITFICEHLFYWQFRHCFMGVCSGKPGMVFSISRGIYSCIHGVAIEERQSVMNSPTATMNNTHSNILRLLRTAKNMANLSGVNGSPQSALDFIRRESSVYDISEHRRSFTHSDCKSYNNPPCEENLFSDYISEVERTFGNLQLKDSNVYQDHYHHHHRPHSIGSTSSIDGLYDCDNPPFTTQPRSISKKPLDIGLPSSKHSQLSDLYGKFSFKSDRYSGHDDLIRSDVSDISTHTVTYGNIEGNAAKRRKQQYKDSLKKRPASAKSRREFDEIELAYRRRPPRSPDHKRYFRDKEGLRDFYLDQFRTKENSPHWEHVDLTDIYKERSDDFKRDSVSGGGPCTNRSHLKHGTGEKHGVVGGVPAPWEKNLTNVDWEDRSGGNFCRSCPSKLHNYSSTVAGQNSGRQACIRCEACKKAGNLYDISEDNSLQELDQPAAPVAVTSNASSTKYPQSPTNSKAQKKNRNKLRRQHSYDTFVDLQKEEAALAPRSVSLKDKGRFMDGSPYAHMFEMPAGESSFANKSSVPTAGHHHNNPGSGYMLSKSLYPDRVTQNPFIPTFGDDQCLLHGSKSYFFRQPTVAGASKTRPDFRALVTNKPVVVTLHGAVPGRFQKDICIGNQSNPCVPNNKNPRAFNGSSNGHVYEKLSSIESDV

O=C(C(=O)N1CCC(Cc2ccc(F)cc2)CC1)c1c[nH]c2ccc(O)cc12 showed an inhibition [1] of 11%.

With Oc1cc2cc[nH]c2cc1O the inhibition [2] was “Dose-dependent effect”, the inhibition [3] was 54.4% and the inhibition [4] was over 84.4%.

With Oc1ccc2[nH]ccc2c1 the inhibition [2] was “Dose-dependent effect”, the inhibition [3] was 79.8% and the inhibition [5] was over 90.1%.

With c1ccc2[nH]ccc2c1 the inhibition [2] was “Dose-dependent effect” and the inhibition [5] was 25.6%.

In the case of O=C(C(=O)N1CCC(Cc2ccccc2)CC1)c1c[nH]c2cc(O)c(O)cc12, the inhibition [1] is reported as 40%.

Molecule O=C(CN1CCC(Cc2ccc(F)cc2)CC1)c1c[nH]c2cc(O)ccc12 has an IC50 [6] of 9.1 nM and an inhibition [1] of 82%.

In the case of COc1ccc2[nH]cc(C(=O)C(=O)N3CCC(Cc4ccc(F)cc4)CC3)c2c1, the inhibition [7] is reported as 35%.

Work on O=C(CN1CCC(Cc2ccc(F)cc2)CC1)c1c[nH]c2cc(O)c(O)cc12 yielded an IC50 [6] of 30 nM and an inhibition [1] of 84%.

In the case of Oc1ccc2cc[nH]c2c1, the inhibition [2] is reported as “Dose-dependent effect”, the inhibition [3] is reported as 83% and the inhibition [5] is reported as over 89.8%.

Work on COc1ccc2c(C(=O)CN3CCC(Cc4ccc(F)cc4)CC3)c[nH]c2c1 yielded an inhibition [7] of 82%.

With COc1ccc2[nH]cc(C(=O)CN3CCC(Cc4ccc(F)cc4)CC3)c2c1 the inhibition [7] was 73%.

Molecule O=C(CN1CCC(Cc2ccccc2)CC1)c1c[nH]c2cc(O)c(O)cc12 has an ED50 [8] of 76.7 µmol/kg, an ED50 [9] of 89.4 µmol/kg and an Activity [10] of 57%. For the same molecule, the IC50 [6] was 5.5 nM and the inhibition [1] was 91%.

In the case of CS(=O)(=O)Nc1ccc2c(C(=O)C(=O)N3CCC(Cc4ccc(F)cc4)CC3)c[nH]c2c1, the IC50 [6] is reported as 18 nM and the inhibition [1] is reported as 67%.

Work on COc1ccc2c(C(=O)C(=O)N3CCC(Cc4ccc(F)cc4)CC3)c[nH]c2c1 yielded an inhibition [1] of 27%.

For O=C(C(=O)N1CCC(Cc2ccc(F)cc2)CC1)c1c[nH]c2cc(O)ccc12, the IC50 [6] was 20 nM and the inhibition [1] was 61%.

For Nc1ccc2c(C(=O)CN3CCC(Cc4ccc(F)cc4)CC3)c[nH]c2c1, the inhibition [1] was 12%.

In the case of COc1cc2[nH]cc(C(=O)C(=O)N3CCC(Cc4ccccc4)CC3)c2cc1OC, the inhibition [7] is reported as 9%.

With O=C(O)c1cc(O)c(O)c(O)c1 the inhibition [2] was “Dose-dependent effect”, the inhibition [3] was 61.6% and the inhibition [4] was over 94.1%. It also gave an inhibition [5] of over 93.9%.

CS(=O)(=O)Nc1ccc2[nH]cc(C(=O)C(=O)N3CCC(Cc4ccc(F)cc4)CC3)c2c1 showed an inhibition [1] of 4%.

With O=C(C(=O)N1CCC(Cc2ccc(F)cc2)CC1)c1c[nH]c2cc(O)c(O)cc12 the inhibition [1] was 38%.

For O=C(O)/C=C/c1ccc(O)c(O)c1, the inhibition [2] was “Dose-dependent effect”, the inhibition [4] was 71.5% and the inhibition [5] was over 93.4%.

Nc1ccc2[nH]cc(C(=O)CN3CCC(Cc4ccc(F)cc4)CC3)c2c1 gave an inhibition [1] of 33%.

CS(=O)(=O)Nc1ccc2[nH]cc(C(=O)CN3CCC(Cc4ccc(F)cc4)CC3)c2c1 showed an inhibition [1] of 10%.

In the case of O=C(CN1CCC(Cc2ccc(F)cc2)CC1)c1c[nH]c2ccc(O)cc12, the IC50 [6] is reported as 51 nM and the inhibition [1] is reported as 60%.

Molecule O=C(CN1CCC(Cc2ccccc2)CC1)c1c[nH]c2ccccc12 has an IC50 [11] of 769 nM.

Work on COc1cc2[nH]cc(C(=O)CN3CCC(Cc4ccccc4)CC3)c2cc1OC yielded an inhibition [1] of 1%.

Work on CS(=O)(=O)Nc1ccc2c(C(=O)CN3CCC(Cc4ccc(F)cc4)CC3)c[nH]c2c1 yielded an IC50 [6] of 9.4 nM and an inhibition [1] of 81%.
